This is a sample that favours compounds with a hit; in the whole collection about 4.2% have one here.
ANO1 block: TMEM16A chloride channel inhibitors, primary screen, cell-based, HTS. Anoctamin-1 (Mus musculus), Q8BHY3. HEK293 TMEM16A/YFP iodide influx fluorescence, ionomycin. normalized B-score (activity score, 25-100; higher = stronger inhibition) at 10 µM. hit rate 1.2% among 310,000. AID 588511, 2011;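 active means ratio plate-corrected score three or more library SD toward inhibition, starting fluorescence score within five deviations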;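 further: score derived from kinetic fluorescence span divided by baseline fluorescence per well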
UPR XBP1 act: activators of adaptive XBP1 UPR arm, primary screen, cell-based, CHO-XBP1 luciferase reporter, luminescence, uHTS | IRE1-XBP1 UPR activation; percent of tunicamycin response, DMSO as zero | activation, % at 20 µM | hit rate 0.33% among 330,000;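 active means versus positive control, 20 µM dose yields 30% or more activation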;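 further: 100% = tunicamycin at 10 µg/mL and 0% = DMSO only wells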
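incubation = overnight seeding at 37 °C, 6 h compound treatment at 37 °C | assay system = CHO-XBP1 cells stably carrying IRE1-XBP1-driven luciferase reporter | input = 1000 cells per well | detection = luciferase luminescence | dosing = single point, 20 µM final compound, 1% DMSO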
TMEM16A act: TMEM16A chloride channel activators or potentiators, primary screen, cell-based, HTS | hit rate 0.3% among 340,000 | B-score at 10 µM | AID 623877, 2012 | HEK293 TMEM16A/YFP-H148Q/I152L, iodide quench fluorescence; stronger effect = lower value;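 active means fluorescence-ratio B-score plate-corrected deviation score at least 3 library SD below zero, with starting fluorescence score within 5 deviations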;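 further: channel opened by trigger with iodide after compound preincubation; score built on the fluorescence ratio of max minus min over baseline; more negative score means more quench and so TMEM16A activation or potentiation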
CHOP inh: inhibitors of CHOP promoter induction, primary screen, cell-based, unfolded protein response, luciferase reporter; hit rate 3.8% among 220,000; AID 2732, 2010; CHO-K1 CHOP-promoter luciferase, tunicamycin-induced, 15-18 h; inhibition, % at 10 µM;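 active means compounds that reduced the stress-induced luciferase reporter signal by more than about 70% of percent inhibition, limit read from the data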;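 further: 0% = tunicamycin plus vehicle and 100% = wells without tunicamycin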
CHOP UPR activ: activators of apoptotic CHOP UPR arm, primary screen, cell-based, CHO-CHOP luciferase reporter, luminescence, uHTS; UPR activation; percent of tunicamycin response over DMSO baseline; activation, % at 10 µM; hit rate 0.34% among 330,000; AID 449763, 2010;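 active means at 10 µM dose, activation of 40% or more, normalized to positive control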;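 further: 100% = tunicamycin at 10 µg/mL and 0% = DMSO alone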
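assay system = CHO CHOP reporter cells | amount = 500 CHO-CHOP cells per well | buffer or medium = F12 with 10% FBS | incubation = 16-18 h cell attachment, then 6 h compound exposure, 37 °C | detection = luminescence read with Steady-Glo | read-out = percent activation relative to tunicamycin control | controls = tunicamycin high control, DMSO low control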
Hep lipid drop: inhibitors of hepatocyte lipid droplet formation, primary screen, imaging, high-throughput imaging, BODIPY stain; AML12 mouse hepatocytes, oleate lipid droplets; AID 1656, 2009; inhibition, % at 6.5 µM; hit rate 0.4% among 240,000;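 active means lipid droplet intensity inhibited by at least 50%, with more than 500 cells counted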
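System: AML12 hepatocytes (mouse). Probe or stimulus: oleic acid at 100 µM to induce lipid droplet formation. Times: overnight treatment with compound plus oleate. Detection: Image-based BODIPY and DAPI two-channel analysis. Evaluation: percent inhibition of filter-corrected integrated lipid droplet intensity per well.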
The depositor's hits bear a star.

`c1ccc(Nc2nn[nH]n2)cc1` gave ANO1 block inactive, UPR XBP1 act -1, TMEM16A act inactive, CHOP inh 82* and CHOP UPR activ -3.
For C=CCn1c(Cc2c(C)[nH]c3ccccc23)nnc1SCC(=O)NCc1ccc(F)cc1 the results were ANO1 block 100*, UPR XBP1 act -4, TMEM16A act inactive, CHOP inh 3, CHOP UPR activ -1 and Hep lipid drop -38.
For CCc1ccc(-c2cc(C)no2)cc1S(=O)(=O)NCc1ccc(OC)c(OC)c1 the results were ANO1 block inactive, UPR XBP1 act -3, TMEM16A act inactive, CHOP UPR activ 4 and Hep lipid drop -12.
`CCCOc1cc(C)nc(-c2ccccc2O)n1` gave ANO1 block inactive, UPR XBP1 act 0, TMEM16A act inactive, CHOP inh 93* and CHOP UPR activ 1.
Screening N#Cc1cc2c(nc1SCC1COc3ccccc3O1)CCC2 (centres undefined) returned ANO1 block inactive, UPR XBP1 act 2, TMEM16A act inactive, CHOP inh 1 and CHOP UPR activ 2.
For CC(=O)O[C@H]1CC[C@H]2[C@@H]3CCc4cc(O)ccc4[C@H]3CC[C@]12C the results were ANO1 block inactive, UPR XBP1 act -5, TMEM16A act inactive, CHOP inh 76*, CHOP UPR activ -3 and Hep lipid drop -29.
Screening CCCCN(C(C)=O)c1ccc(S(=O)(=O)NC2=NCCCCC2)cc1NC(C)=O returned UPR XBP1 act -2, TMEM16A act inactive and CHOP UPR activ 0.
Screening O=C(NC(NNc1ccc([N+](=O)[O-])cc1)(C(F)(F)F)C(F)(F)F)c1ccc(F)cc1 returned ANO1 block 100*, UPR XBP1 act -2, TMEM16A act inactive, CHOP inh 34, CHOP UPR activ 1 and Hep lipid drop -1.
`Cc1cc(Nc2cccc(Cl)c2)nc(NCc2ccccc2)n1` gave ANO1 block inactive, UPR XBP1 act 12, TMEM16A act inactive, CHOP inh 106*, CHOP UPR activ 3 and Hep lipid drop -8.
`Cc1ccc(S(=O)(=O)N2CCCC2)cc1C(=O)NCCN1CCOCC1` gave ANO1 block inactive, UPR XBP1 act -3, TMEM16A act inactive, CHOP UPR activ 0 and Hep lipid drop -7.
Screening CCNC(=S)N(Cc1ccc2c(c1)OCO2)C1CC(=O)N(c2ccc(OC)cc2)C1=O (centres undefined) returned ANO1 block inactive, UPR XBP1 act -4, TMEM16A act inactive, CHOP inh 55, CHOP UPR activ 0 and Hep lipid drop -14.
COc1cc(OC)c(NC(=O)c2ccccc2F)cc1Cl was read as ANO1 block inactive, UPR XBP1 act 0, TMEM16A act inactive, CHOP inh 5, CHOP UPR activ 3 and Hep lipid drop -16.
`Cc1ccc2cc(C#N)c(N3CCCN(S(=O)(=O)c4ccccc4)CC3)nc2c1` gave ANO1 block inactive, UPR XBP1 act 0, TMEM16A act inactive, CHOP inh 8 and CHOP UPR activ -3.
`COc1cc(OC)c2c(N)c(C#N)c(C(F)(F)C(F)(F)F)nc2c1` gave ANO1 block inactive, UPR XBP1 act -2, TMEM16A act inactive, CHOP inh 60, CHOP UPR activ -1 and Hep lipid drop 7.
Screening CCn1c(=NC(=O)CS(=O)(=O)c2ccc(C)cc2)sc2cccc(OC)c21 returned ANO1 block 100*, UPR XBP1 act -1, TMEM16A act inactive and CHOP UPR activ 7.
